What was measured:
[1] = Competitive inhibition of Streptococcus pneumoniae ASADH using aspartyl semialdehyde as substrate using Dixon plot analysis
Method in brief: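 Recombinant S. pneumoniae enzyme, reverse reaction read as NADPH rise at 340 nm, room temperature. Buffer: 120 mM CHES pH 8.6, 200 mM KCl, 20% DMSO for DMSO-soluble inhibitors. Substrates: 1 mM ASA, 1.5 mM NADP, 20 mM phosphate. Enzyme added last; inhibitor serially diluted. Initial velocities fitted to Dixon equation assuming competition with ASA.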

[2] = Competitive inhibition of Vibrio cholerae ASADH using aspartyl semialdehyde as substrate by Dixon plot analysis
Method in brief: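 Recombinant V. cholerae ASADH, reverse reaction, room temperature, in 120 mM CHES pH 8.6, 200 mM KCl and 20% DMSO. Final levels: ASA 1 mM, NADP 1.5 mM, phosphate 20 mM. Enzyme added to start; inhibitor serially diluted across wells. NADPH rise read at 340 nm; initial velocities fitted to Dixon equation assuming ASA-competitive inhibition to give Ki.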

[3] = Competitive inhibition of Vibrio cholerae ASADH using different concentration of aspartyl semialdehyde as substrate by spectrophotometry
Method in brief: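 Recombinant V. cholerae ASADH, reverse reaction at room temperature in 120 mM CHES pH 8.6, 200 mM KCl, 20% DMSO, with NADP and phosphate. ASA varied at several fixed inhibitor concentrations. NADPH formation read at 340 nm; initial-rate data fitted to standard inhibition-type models.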

Work on CN1C(=O)c2ccc([N+](=O)[O-])cc2C1=O yielded a Ki [1] of 890 µM and a Ki [2] of 1100 µM.

Work on Cn1c(=O)n(C)c2cc([N+](=O)[O-])ccc21 yielded a Ki [1] of 86 µM, a Ki [2] greater than 130 µM and a Ki [3] of 24 µM.

With CCN1C(=O)c2ccc([N+](=O)[O-])cc2C1=O the Ki [1] was greater than 4000 µM.

O=C(O)c1ccc(C(=O)O)nc1 [PYRIDINE-2,5-DICARBOXYLIC ACID] gave a Ki [1] of 690 µM and a Ki [2] of 1200 µM.

Compound COC(=O)c1cc(C(=O)Nc2ccc([N+](=O)[O-])cc2)cc(C(=O)OC)c1 has a Ki [1] greater than 20000 µM.

Work on O=c1[nH]c2ccc([N+](=O)[O-])cc2[nH]1 yielded a Ki [1] of 400 µM and a Ki [2] of 1100 µM.

O=C1NC(=O)c2cc([N+](=O)[O-])c(Cl)cc21 showed a Ki [1] of 150 µM, a Ki [2] of 180 µM and a Ki [3] of 197 µM.

In the case of O=C(O)c1cc(C(=O)O)cc(C(=O)Nc2ccc([N+](=O)[O-])cc2)c1, the Ki [1] is reported as 110 µM and the Ki [2] is reported as 180 µM.

COC(=O)c1ccc(C(=O)OC)nc1 gave a Ki [1] greater than 20000 µM.

With O=C1NC(=O)c2cc([N+](=O)[O-])ccc21 the Ki [1] was 3300 µM and the Ki [2] was 2600 µM.

CCn1c(=O)n(CC)c2cc([N+](=O)[O-])ccc21 showed a Ki [1] greater than 4000 µM.

For O=C(O)c1ccc([N+](=O)[O-])cn1, the Ki [1] was 1200 µM and the Ki [2] was 2100 µM.

COC(=O)c1ccc([N+](=O)[O-])cn1 showed a Ki [1] greater than 20000 µM.
